TAAR1 ag – human TAAR1 agonism; CHO RD-HGA16 TAAR1, Fluo-8 calcium fluorescence; vehicle wells 0%, saturating PEA agonist 100%; Q96RJ0; hit rate 0.99% among 360,000; activation, % at 3 µM;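 active = activation above the mean activation of all test compounds in the run plus 3 SD, cut at about 38% in these data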
Target sequence (Q96RJ0 whole entry, looked up): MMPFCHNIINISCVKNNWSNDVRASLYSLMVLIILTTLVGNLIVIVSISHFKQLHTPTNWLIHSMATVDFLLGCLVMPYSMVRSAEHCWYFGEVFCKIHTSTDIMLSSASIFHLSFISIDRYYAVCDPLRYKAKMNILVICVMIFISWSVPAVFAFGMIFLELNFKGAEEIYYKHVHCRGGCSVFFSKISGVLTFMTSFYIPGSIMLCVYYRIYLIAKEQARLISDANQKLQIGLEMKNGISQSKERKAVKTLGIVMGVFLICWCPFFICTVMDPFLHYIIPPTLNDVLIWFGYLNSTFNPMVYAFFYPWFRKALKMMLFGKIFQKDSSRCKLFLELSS
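Test system: RD-HGA16 (CHO) cells co-expressing Gα16 and hTAAR1 | Doses: Single dose, 3 µM | Schedule: 17-24 h seeding, 75 min 37 °C dye, 30 min RT | Evaluation: % activation from peak over basal fluorescence ratio, DMSO-to-PEA scaled | Technique: Kinetic Fluo-8 calcium fluorescence | Benchmarks: Low control DMSO, high control PEA (EC100)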
CHRM4 PAM – positive allosteric modulators of human muscarinic M4 receptor; CHO-K1 hM4/Gqi5, Fluo-8 calcium fluorescence, ACh EC20; 0% = ACh EC20, 100% = maximal ACh; activation, % at 3 µM; hit rate 0.4% among 360,000; AID 624126;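 active = activation above its plate's cutoff, the mean activation of sample wells plus 3 SD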
M4 ag – agonists of human muscarinic M4 receptor (CHRM4); P08173; CHO-K1 hM4/Gqi5, Fluo-8 calcium fluorescence; vehicle 0%, full acetylcholine response 100%; activation, % at 3 µM; hit rate 0.14% among 360,000;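 active = activation above the run mean over all test wells plus 3 SD, cut at about 32% in these data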;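 also: peak over basal fluorescence ratio per well then scaled between controls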
TAAR1 antag – antagonists of human TAAR1; CHO RD-HGA16 TAAR1, Fluo-8 calcium fluorescence, antagonist; hit rate 1.5% among 360,000; AID 624466; inhibition, % at 3 µM;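 active = inhibition above a per-plate cutoff, the mean inhibition of test compounds on that plate plus 3 SD, cut at about 49% in these data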
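Material: RD-HGA16 CHO cells with stable hTAAR1 and Gα16; Dosing: single nominal final test compound concentration of 3 µM; Schedule: seeding 17-24 h prior, 75-min 37 °C, 30-min RT dye loading; Detection: kinetic Fluo-8 calcium fluorescence measurement; Measure: % inhibition from peak post-agonist over basal fluorescence ratio; Benchmarks: vehicle and agonist controls.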
M4 antag – antagonists of human muscarinic M4 receptor (CHRM4); CHO-hM4 cells, ACh EC80, Fluo-8 calcium fluorescence; inhibition, % at 3 µM; AID 624125; hit rate 0.73% among 360,000; P08173;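 active = inhibition above its plate's cutoff, the mean inhibition of sample wells plus 3 SD, cut at about 27% in these data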
Large screens that a line does not name were inactive. Most compounds without a hit are left out; they make up all but 3% or so of the library.

O=C(Nc1cccc(-n2cccn2)c1)C1CCCN(Cc2cc3ccccc3[nH]2)C1 (configuration not stated)	none
COc1ccc(-c2nn(-c3ccccc3)cc2/C=C/C(=O)O)cc1[N+](=O)[O-]	none
CN(C)Cc1ccccc1CCc1ccccc1	M4 antag 31
O=[N+]([O-])c1cccc(N=NN(CCO)c2cccc([N+](=O)[O-])c2)c1	TAAR1 antag 51.3
Cc1cccc2cc(CN(CCN(C)C)C(=S)Nc3ccccc3)c(=O)[nH]c12	CHRM4 PAM 36
O=C(NCCCN1CCC(Cc2ccccc2)CC1)c1ccc(CS(=O)c2ccccc2Cl)o1 (configuration not stated)	M4 antag 28
Cc1cc(NC(=O)CSc2nnc3ccc(-c4ccccc4)nn23)no1	none
CN1C(=O)/C(=C/c2cn(CC(=O)NCc3ccco3)c3ccccc23)NC1=S	none (no result: CHRM4 PAM, M4 ag, M4 antag)
Cc1occc1C(=O)NC(C)CCc1ccccc1 (configuration not stated)	none
C#CCNC(=O)C[C@H]1C[C@@]2(C(=O)OC)C(=C[C@H](C(C)(C)C)O[C@@H]2C)N(CCCCCCCC)C1=O	none (no result: CHRM4 PAM, M4 ag, M4 antag)
O=S1(=O)CCSC[C@@H](CN2CCOCC2)N1	none (no result: CHRM4 PAM, M4 ag, M4 antag)
O=C1C2C3C=CC(C4CC34)C2C(=O)N1/N=C/c1ccc(-c2ccc(Cl)cc2[N+](=O)[O-])o1 (configuration not stated)	TAAR1 antag 52.3
COc1ccc(-n2c(Cc3cccn3C)nnc2SCC(=O)Nc2cccc(OC)c2)cc1	CHRM4 PAM 18
O=C(CN1C(=O)NC2(CCCC2)C1=O)NCc1ccccc1	none
O=C1CCCN2N=C(SCC(=O)Nc3ccc(Cl)cc3)SC2=N1	TAAR1 ag 39
CON(C)C(=O)C(C)(C)CC#CCN(CC#Cc1ccccc1)S(=O)(=O)c1ccc(C)cc1	none (no result: CHRM4 PAM, M4 ag, M4 antag)
CC(C)[C@H](NC(=O)c1ccccc1Cl)C(=O)OCC(=O)NCc1ccc2c(c1)OCO2	none
CCNS(=O)(=O)c1ccc(CCC(=O)Nc2ccc(C(=O)OC)cc2)cc1	CHRM4 PAM 29
CCOc1ccccc1NC(=O)CN1CCc2ccccc2C1	none
Cn1c(=O)[nH]c(=O)c2c1nc([N+](=O)[O-])n2Cc1ccccc1	CHRM4 PAM 40.6
CCn1ncc(CN2CCCC(C(=O)Nc3cccc(-c4cc5ccccc5[nH]4)c3)C2)c1C (configuration not stated)	TAAR1 ag 40.7
COc1ccc(S(=O)(=O)N2CCC(C(=O)N[C@H](C(=O)NCc3ccccc3)C(C)C)CC2)cc1	none
Cc1cc(C(=O)COC(=O)c2ccncc2)c(C)n1CCc1ccc(F)cc1	TAAR1 ag 48
Cc1cc(S(=O)(=O)Nc2ccc(C(=O)NC3CC3)cc2)ccc1F	none
COc1cccc2cc(-c3ccccc3)oc12	none
CC(C)C[C@@H](CO)N(Cc1ccccc1)S(=O)(=O)N(Cc1ccccc1)[C@H](CO)CC(C)C	M4 antag 39 (no result: TAAR1 ag, TAAR1 antag)
CCOCCOc1cccc(C(=O)NC(C)c2ccc3ccccc3c2)c1 (configuration not stated)	none
CN(C)S(=O)(=O)c1cccc(NC(=O)c2cc(-c3cccs3)nc3ccccc23)c1	TAAR1 antag 64.5, M4 antag 31.2
C[C@H]1CN(C(=O)OC(C)(C)C)CCN1c1ccc(N2CC[C@H](O)C2)c(C#N)c1	none (no result: CHRM4 PAM, M4 ag, M4 antag)
O=C1NC(Cc2ccc(O)cc2)c2nc3ccc(F)cc3c(=O)n2-c2ncccc21 (configuration not stated)	none
COc1ccc(NC(=O)COC(=O)CC2CC3CCC2C3)c([N+](=O)[O-])c1 (configuration not stated)	CHRM4 PAM 21
O=C(NCc1ccccc1)C(c1ccco1)N1CCN(c2ccccc2F)CC1 (configuration not stated)	none
CC(CCc1ccccn1)(CCc1ccccn1)C(=O)c1ccccc1	TAAR1 antag 53
COC(=O)C1=C(C)N(Cc2ccccc2C(F)(F)F)C(=NCc2ccccc2C(F)(F)F)NC1c1ccc(F)cc1 (configuration not stated)	none (no result: CHRM4 PAM, M4 ag, M4 antag)
Cc1ccc(N2CCCn3c2cc(C)c(C#N)c3=O)cc1Cl	CHRM4 PAM 38
O=C(NCCN1C(=O)S/C(=C\c2cccnc2)C1=O)C1CC(=O)N(Cc2ccco2)C1 (configuration not stated)	none
O=C(C(=O)N1CCN(C/C=C/c2ccccc2)CC1)c1ccccc1	none
Cc1occc1C(=O)NC(C)C(C)(C)C (configuration not stated)	M4 antag 28.6
O=C(c1ccc(Cl)cc1)N1CCN(c2ccc([N+](=O)[O-])c(NCc3cccnc3)c2)CC1	CHRM4 PAM 26
COc1cc(-c2cc(NC=O)c3ncc(-c4ccccc4)n3c2)cc(OC)c1OC	TAAR1 antag 63
O=C(CN1C(=O)C2CC=CCC2C1=O)Nc1ccc(Br)cc1 (configuration not stated)	none
Cc1ccc([C@H]2C[C@@H](O)[C@H](n3cc(C4CC4)nn3)CN2C(=O)C2CCCCC2)cc1	none
CCOC(=O)C1=CC[C@@H](c2ccccc2)C(C#N)(C#N)[C@H]1/C=C/c1ccccc1	none (no result: CHRM4 PAM, M4 ag, M4 antag)
COc1ccc(S(=O)(=O)Cc2ccc(C(=O)N3CCN(c4cc(Cl)ccc4C)CC3)o2)cc1	TAAR1 antag 49
Cc1ccc(S(=O)(=O)Nc2ccccc2-c2ccccc2NS(=O)(=O)c2ccc(C)cc2)cc1	TAAR1 antag 49
CCOC(=O)c1ccc(Nc2ncnc3ccccc23)cc1	none
C[C@@H]1CN([C@H](C)CO)C(=O)c2cc(Br)cnc2O[C@@H]1CN(C)C(=O)Cc1ccccc1	none
CCCCNC(=O)C1(C)CCCCN1Cc1ccc(OCc2ccccc2)cc1 (configuration not stated)	none
COc1ccc(/C=C/C(=O)N2CCCc3ccccc32)cc1	none
O=C1C2C3C=CC(CO)(O3)C2C(=O)N1c1ccccc1-c1ccccc1 (configuration not stated)	M4 antag 27 (no result: TAAR1 ag, TAAR1 antag)
CC(NCc1ccc(S(N)(=O)=O)cc1)C(=O)N1CCc2ccccc21 (configuration not stated)	none
CC(C)C[C@H](NC(=O)c1ccccc1)C(=O)N1CCC[C@H]1C(=O)NCc1ccccc1	none (no result: CHRM4 PAM, M4 ag, M4 antag)
COc1ccc(N2CCOCC2)c(NC(=O)c2ccco2)c1	none
